From PubChem
Only some compounds are listed: those with a hit (about 0.86% of all), similar ones and a draw of the others.
TNAP inh hi DEA: inhibitors of human TNAP at high phosphate acceptor concentration; P05186; purified TNAP, CDP-star luminescence, 1 M DEA; inhibition, % at 20 µM; 0.03% of 200,000 active; AID 1135;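 active = over 50% inhibition of tissue-nonspecific alkaline phosphatase at 20 µM in the single-dose screen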;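 note: plate controls were DMSO wells for no effect and EDTA-quenched wells as full inhibition for full effect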
TNAP inh noacc: blocks human TNAP activity with no phosphate acceptor present | 0.26% of 200,000 active | AID 1012 | purified TNAP, CDP-star luminescence, 30 min | inhibition, % at 20 µM;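 active = tissue-nonspecific alkaline phosphatase inhibition above about 50% at 20 µM in the single-dose screen, limit read from the data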;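 note: 0% = DMSO negative control and 100% = EDTA positive control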
Redox H2O2 prof: compounds producing H2O2 with reducing agent – biochemical, NIH compound library profiling, artefact control for MLSCN library redox annotation, primary screen. DTT-dependent redox cycling H2O2, phenol red/HRP absorbance; 100% = 100 µM peroxide control, 0% = buffer. activation, % at 10 µM. 0.03% of 200,000 active;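 active = activation of at least 50% relative to the plate's high and low controls in the primary single-dose screen; inactive = activation below 50%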;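 note: compound incubated with DTT at 0.8 mM final as the reducing agent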
PERK inh: blocks human PERK kinase. Q9NZJ5. CHO PERK-DD fusion, SEAP luminescence translation reporter. inhibition, % at 5.6 µM. 0.17% of 220,000 active. AID 1416;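 active = inhibition above the mean inhibition of all tested compounds plus 3 SD, set separately per screening campaign, cut at about 2.9% in these data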;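 note: PERK kinase domain activated by AP20187 dimerizer at 100 nM; 0% = DMSO with dimerizer and 100% = rapamycin at 8.4 µM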
TNAP act hiacc: TNAP (human) activation, high acceptor; P05186; purified TNAP, CDP-star luminescence, 1 M DEA, 30 min; active compounds read high; 0 = EDTA background, 1 = DMSO-only activity; activation factor at 20 µM; 200,000 tested, under 10 active; AID 1136;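 active = activation factor at least 2 at 20 µM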
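Assay system: human TNAP; Input: enzyme diluted 1/800 final; Reagent: CDP-star luminogenic substrate at 100 µM final; Timing: 30 min, room temperature; Signal: luminescence; Evaluation: TNAP activation factor scaled between EDTA and DMSO control wells.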
p97 ATPase inh: blocks human p97 ATPase activity. recombinant p97 ATPase, Kinase-Glo ATP luminescence, 3 h. inhibition, % at 8 µM. 0.42% of 220,000 active; in the data active = inhibition above about 15%;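 note: 0% = DMSO vehicle and 100% = wells lacking enzyme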
Target sequence (P55072 whole entry, looked up): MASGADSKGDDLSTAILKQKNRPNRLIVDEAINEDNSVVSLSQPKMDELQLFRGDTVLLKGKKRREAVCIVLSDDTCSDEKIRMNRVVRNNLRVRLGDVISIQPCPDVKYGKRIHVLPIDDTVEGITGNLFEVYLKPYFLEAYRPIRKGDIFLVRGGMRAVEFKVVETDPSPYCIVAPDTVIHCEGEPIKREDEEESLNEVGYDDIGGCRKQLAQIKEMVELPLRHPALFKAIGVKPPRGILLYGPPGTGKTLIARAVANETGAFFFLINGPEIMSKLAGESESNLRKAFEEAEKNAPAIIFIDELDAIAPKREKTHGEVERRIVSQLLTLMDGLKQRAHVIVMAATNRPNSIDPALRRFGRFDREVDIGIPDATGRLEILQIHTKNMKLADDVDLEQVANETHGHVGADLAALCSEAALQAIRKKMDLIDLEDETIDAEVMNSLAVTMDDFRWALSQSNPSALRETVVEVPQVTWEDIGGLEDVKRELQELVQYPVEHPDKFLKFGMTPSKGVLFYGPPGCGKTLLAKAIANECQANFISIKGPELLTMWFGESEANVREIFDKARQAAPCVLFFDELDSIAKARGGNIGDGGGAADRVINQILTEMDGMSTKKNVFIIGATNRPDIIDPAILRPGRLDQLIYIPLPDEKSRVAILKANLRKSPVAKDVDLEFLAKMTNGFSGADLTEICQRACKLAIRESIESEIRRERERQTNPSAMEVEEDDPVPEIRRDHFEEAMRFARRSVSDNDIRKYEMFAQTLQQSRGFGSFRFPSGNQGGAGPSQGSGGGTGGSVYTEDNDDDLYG
DTT redox conf: redox cycling H2O2 generation, confirmed | 40% of 60 active | EC50, µM | DTT-dependent redox cycling H2O2, phenol red-HRP absorbance | shares compounds with Redox H2O2 prof;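 active = EC50 under a set limit for hydrogen peroxide production with the reducing agent DTT present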
p97 inh conf: confirmation of human p97 ATPase inhibitors; shares compounds with p97 ATPase inh; recombinant p97 ATPase, Kinase-Glo ATP luminescence; 44% of 760 active; inhibition, % at 8 µM;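 active = percent inhibition of p97 ATPase above a set limit, the primary screen's mean plus 3 SD, cut at about 15% in these data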;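 note: 0% = DMSO wells and 100% = wells lacking p97 protein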
The depositor's hits bear a star; . = no result given.

SMILES	TNAP inh hi DEA	TNAP inh noacc	Redox H2O2 prof	PERK inh	TNAP act hiacc	p97 ATPase inh	DTT redox conf	others
CC(=O)N(/N=C1\Sc2ccccc2C1=O)c1ccccc1C	41	21	381*	0	0.6	18*	19*	p97 inh conf=25*
O=C(NN=C1CCCC1)c1n[nH]c2c1CCCC2	-2	-42	68*	0	1	-5	>50
CC1(C)CC(=O)C=C(N2CCNCC2)C1	-2	-10	73*	2	1	4	>50
COC(=O)CCCCC1SCC(NC(=O)c2ccccc2)C1=O (stereo not given)	0	-8	-1	1	1	17*	.	p97 inh conf=4
COc1ccc(-c2[nH]ncc2CN(C)CC2CCCCO2)cc1F (stereo not given)	-5	9	-1	0	1	2	.
CCc1cccc(NC(=O)C2CCCN(S(=O)(=O)c3c(C)[nH]c(=O)[nH]c3=O)C2)c1 (stereo not given)	2	-2	0	0	1	23*	.	p97 inh conf=9
Cc1cc(C)c(S(=O)(=O)Nc2cc(SCC(=O)O)c(O)c3ccccc23)cc1C	3	24	120*	1	1	7	>50
CC(NC(=O)COC(=O)c1ccc([N+](=O)[O-])s1)c1ccccc1 (stereo not given)	-4	-17	114*	1	1	6	>50
CCc1ccc(OCC(=O)N/N=C\c2ccco2)c([N+](=O)[O-])c1	-6	-2	0	1	1.1	1	.
CCOC(=O)C(=Cc1ccc(Br)cc1)C(=O)OCC	.	.	.	-1	.	-12	.
O=C(O)c1ccccc1NSc1ccccc1[N+](=O)[O-]	0	4	-1	0	1	-4	.
COc1cccc(Oc2cncnc2-c2ccc(OC)cc2O)c1	-3	-8	60*	-1	1	-5	>50
COc1ccccc1C(=O)Oc1cc(N)n(S(=O)(=O)c2ccc(C)cc2)n1	2	0	0	2	1	29*	.	p97 inh conf=39*
Cc1ccc(N/C=C(\C#N)S(=O)(=O)c2ccccc2)cc1	-1	-13	0	1	1	6	.
CCCC(C(=O)NC1CCCC1)N(CC1CCCO1)C(=O)c1snc(C(N)=O)c1N (stereo not given)	-3	-9	0	-1	1	-1	.
COc1ccc(NC(=O)c2cc(-c3ccco3)nc3ccccc23)cc1S(=O)(=O)N1CCOCC1	.	.	.	1	.	13	.
O=C1C=C(NCCN2CCOCC2)C(=O)c2cnccc21	16	10	176*	1	0.8	13	>50
CCCc1nc(NCC2CCCO2)c2nnn(Cc3ccccc3)c2n1 (stereo not given)	-2	-1	0	0	1	-1	.
Cc1oc2c(c1C(=O)c1ccccc1)C(=O)C(=O)c1ccccc1-2	2	-1	374*	0	1	31*	>50	p97 inh conf=29*
Cc1cc(C)c(S(=O)(=O)Nc2ccc3[nH]c(=O)[nH]c3c2)c(C)c1	-7	-16	-3	-1	1.1	-2	.
O=C(Cn1c(-c2ccccc2)noc1=O)Nc1ccc(S(=O)(=O)N2CCOCC2)cc1	-6	-5	1	0	1.1	-6	.
CCOC(=O)c1ccc[n+](C(C)C(=O)c2ccc(-c3ccccc3)cc2)c1 (stereo not given)	-2	-2	0	0	1	4	.
Oc1ccc(-c2onc(C(F)(F)F)c2-c2cscn2)c(O)c1	-4	-1	430*	-1	1	-7	>50
COc1ccc(OC)c(S(=O)(=O)Nc2ccc(F)cc2)c1	-1	-6	0	0	1	1	.
COc1ccc2c(c1)CCc1c(C(=O)N3CCCCCC3)noc1-2	-4	-6	-1	0	1	-1	.
SMILES	TNAP inh hi DEA	TNAP inh noacc	Redox H2O2 prof	PERK inh	TNAP act hiacc	p97 ATPase inh	DTT redox conf	others
Cc1ccc(S(=O)(=O)CCC(=O)OCC(=O)c2c(C)[nH]c3ccccc23)cc1	-4	-1	0	0	1	20*	.	p97 inh conf=14
Cc1ccc(NC2=C/C(=N\S(=O)(=O)c3cccs3)c3ccccc3C2=O)c(C)c1	25	18	323*	-2	0.8	9	18*
O=C1C(=O)c2ccc(-c3ccccc3)cc2-c2ccccc21	2	-3	315*	2	1	13	0.91*
Cc1ccc(S(=O)(=O)N2CCOCC2)cc1NC(=O)COC(=O)CSc1ccc(Br)cc1C	10	-7	0	1	0.9	-1	.
Cn1nc(-c2ccc(Cl)cc2)nc2c(=O)n(C)c(=O)nc1-2	-1	-5	170*	0	1	38*	0.89*	p97 inh conf=41*
CCNC(=O)/C(=C/c1cccc([N+](=O)[O-])c1)NC(=O)c1ccc(C)cc1	0	-4	-2	0	1	9	.
Cc1[nH][nH]c(=O)c1C(c1ccc(-c2cccc(C(=O)O)c2)o1)c1c(C)[nH][nH]c1=O	8	37	-1	2	0.9	19*	.	p97 inh conf=12
CCOc1ccc(NC(=S)Nc2ccc3nsnc3c2)cc1	12	0	127*	-1	0.9	33*	>50	p97 inh conf=30*
Fc1cccc(F)c1/C=N/NC(=S)Nc1cccnc1	-3	-33	-2	1	1	-1	.
COc1ccc(-c2[nH]ncc2CN2CCC(OCc3ccccc3)CC2)c(F)c1	-6	45	0	0	1.1	1	.
O=C(O)c1ccc(NC2=C/C(=N/S(=O)(=O)c3ccccc3)c3ccccc3C2=O)cc1	26	32	149*	1	0.7	18*	2.7*	p97 inh conf=23*
CC(C)C(C(=O)O)N1C(=O)/C(=C/c2cccn2C)SC1=S (stereo not given)	29	25	0	1	0.7	-1	.
COCc1cc(=O)[nH]c(-c2ccccc2OC(F)(F)F)n1	.	.	.	1	.	6	.
C/C(=N/Nc1ccc(C(=O)O)cc1)c1ccc(O)c(O)c1O	8	6	105*	1	0.9	3	>50
O=c1cc(N=Nc2ccc(Cl)cc2)[nH]c(=O)[nH]1	.	.	.	1	.	28*	.	p97 inh conf=15*
COC1=C(N)C(=O)c2nc(-c3nc(C(=O)O)c(C)c(-c4ccc(OC)c(OC)c4O)c3N)ccc2C1=O	3	7	132*	2	1	4	1.5*
O=C(c1cccs1)n1nc(-c2ccccc2)nc1NCc1ccco1	-2	6	0	1	1	0	.
CCOc1ccccc1-c1c2cc(O)c(=O)cc-2oc2cc(O)c(O)cc12	17	38	1	1	0.8	4	.
CC(C)c1nn2c(N)c(/C=C3\C=Nc4ccccc43)c(=O)nc2s1	.	.	.	0	.	10	.
COCCNC(=S)Nc1ccc2nsnc2c1	0	-1	0	1	1	0	.
